Activity calls are given as the source filed them.
Assays:
[1] = target: T1, Proteasome Macropain subunit MB1 (Homo sapiens) (UniProt P28074); test: Inhibition of chymotrypsin-like activity of human 20S proteasome beta5 subunit at 50 uM using Suc-LLVY-Glo as substrate incubated for 2 hrs followed by substrate addition and measured for 10 mins by bioluminescent assay relative to control; conditions: time 130.0 min
T1 sequence (whole entry): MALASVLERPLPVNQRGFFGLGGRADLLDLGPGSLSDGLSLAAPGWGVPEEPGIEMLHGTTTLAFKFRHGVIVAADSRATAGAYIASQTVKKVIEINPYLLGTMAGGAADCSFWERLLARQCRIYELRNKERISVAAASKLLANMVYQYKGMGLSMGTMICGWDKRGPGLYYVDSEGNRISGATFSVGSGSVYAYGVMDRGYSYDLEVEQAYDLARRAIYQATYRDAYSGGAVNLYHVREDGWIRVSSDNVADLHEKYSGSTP
Outline: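 Human constitutive 20S proteasome (1 µg/mL) was incubated with compound for 2 h at 25 °C in 10 mM HEPES pH 7.6 with 1% DMSO final. Suc-LLVY-Glo substrate was then added, and luminescence was read over 10 min. Inhibition rate was calculated against the uninhibited signal.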

[2] = target: T2, Proteasome Macropain subunit MB1 (Homo sapiens, UniProt P28074); test: Inhibition of chymotrypsin-like activity of human 20S proteasome beta5 subunit using Suc-LLVY-Glo as substrate incubated for 2 hrs followed by substrate addition and measured for 10 mins by bioluminescent assay
T2 sequence (P28074 whole entry): T1 sequence (whole entry)
Outline: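 Human constitutive 20S proteasome (1 μg/mL) was combined with compound serially diluted in 10 mM HEPES pH 7.6, with final DMSO 1% (v/v). After 2 h at 25 °C, Suc-LLVY-Glo (CT-L), Z-LRR-Glo (T-L) or Z-nLPnLD-Glo (C-L) reagent was added. Luminescence was read over 10 min, and IC50 was taken from inhibition rates.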

HCT-116 [3] = test: Antitumour activity against human HCT-116 cells xenografted in BALB/c athymic nude mouse assessed as reduction in tumour growth at 5 mg/kg, iv administered twice a week for 28 days by caliper analysis; type: functional, organism-based; conditions: time 28.0 day
Outline: (§1)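 Male nude mice had 1 × 10^7 HCT-116 cells in serum-free RPMI 1640 implanted subcutaneously in the right flank. At ~300 mm³ (about day 10) they were randomized, n=3/group. Dosing was by tail vein twice weekly (D1/D4) for four weeks: 10 mg/kg in 8% ethanol/2% Tween 80/90% water, or 5 mg/kg in 10% sulfobutylether-β-cyclodextrin, 10 mmol/L citrate pH 3.5. Caliper volume (length × width²)/2 and body weight were measured twice weekly.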

[4] = target: T1, Proteasome Macropain subunit MB1 (Homo sapiens); test: Irreversible inhibition of human 20S proteasome beta5 subunit assessed as residual enzyme activity using Suc-LLVY-Glo as substrate preincubated for 2 hrs followed by compound washout and further incubated for 4 hrs followed by substrate addition and measured after 10 mins by bioluminescent assay relative to control
Outline: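 Human 20S proteasome (8 μg/mL) was pre-incubated with inhibitor for 2 h at 25 °C. Samples were then washed five times in assay buffer on 100 kDa cut-off centrifugal filters (14,000 g, 5 min each) and recovered. After a further 4 h at 25 °C, Suc-LLVY-Glo was added and luminescence was read after 10 min. Unwashed samples held an extra 4 h served as the standard.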

[5] = Toxicity in BALB/c athymic nude mouse xenografted with human HCT-116 cells assessed as reduction in body weight at 5 mg/kg, iv administered twice a week for 28 days; type: organism-based; conditions: in vivo, 672 h, time 28 day; outline: as §1
[6] = Cmax in Sprague-Dawley rat at 4 mg/kg, iv measured up to 48 hrs by LC-MS/MS analysis; type: ADME, organism-based; set-up: route intravenous, dose 4 mg/kg, time <=48; conditions: in vivo
in vivo = conditions: Sprague-Dawley, rat, iv, 4 mg/kg
[7] = target: T1, Proteasome Macropain subunit MB1 (Homo sapiens); test: Covalent binding affinity to human 20S proteasome beta5 subunit assessed as compound-tryptic digest TTTLAFKFR peptide adduct formation at 10 uM incubated for 2 hrs measured after overnight incubation with trypsin by LC-MS/MS analysis
Outline: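 Purified human 20S proteasome (4 nM) was incubated with 10 μM inhibitor for 2 h at room temperature, then quenched and denatured with acetonitrile. Trypsin (1:50) digestion ran overnight at 37 °C, followed by C18 desalting. Nano-LC-MS/MS used a 0.1% formic acid water/acetonitrile gradient. Adducts were searched against UniProt at ±10 ppm precursor and ±0.02 Da fragment tolerance, allowing 2 missed cleavages.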

[8] = Clearance in Sprague-Dawley rat at 4 mg/kg, iv measured up to 48 hrs by LC-MS/MS analysis; conditions: in vivo
[9] = Volume of distribution at steady state in Sprague-Dawley rat at 4 mg/kg, iv measured up to 48 hrs by LC-MS/MS analysis; conditions: in vivo
[10] = Half life in Sprague-Dawley rat at 4 mg/kg, iv measured up to 48 hrs by LC-MS/MS analysis; conditions: in vivo
A549 = test: Cytotoxicity against human A549 cells assessed as reduction in cell viability after 72 hrs by Cell Titer-Glo assay; type: functional, cell-based; conditions: A549, 72 h
Outline: (§2)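 Cells were cultured in their respective media with 10% FBS, seeded from log phase at 1000 cells/well, and given compound after 18–24 h. After 72 h, an equal volume of CellTiter-Glo reagent was added and luminescence was read at 37 °C. IC50 came from dose-response curve fits; values are mean ± SD of three independent experiments, each in biological triplicate.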

[11] = Cytotoxicity against human PC3M1E8 cells assessed as reduction in cell viability after 72 hrs by Cell Titer-Glo assay; type: functional, cell-based; conditions: PC3M1E8, 72 h; outline: as §2
HT-29 = test: Cytotoxicity against human HT-29 cells assessed as reduction in cell viability after 72 hrs by Cell Titer-Glo assay; type: functional, cell-based; conditions: HT-29, 72 h; outline: as §2
HEK293 = test: Cytotoxicity against human HEK293 cells assessed as reduction in cell viability after 72 hrs by Cell Titer-Glo assay; type: cell-based; conditions: HEK293, 72 h; outline: as §2
HeLa = test: Cytotoxicity against human HeLa cells assessed as reduction in cell viability after 72 hrs by Cell Titer-Glo assay; type: functional, cell-based; outline: as §2
A-375 = test: Cytotoxicity against human A-375 cells assessed as reduction in cell viability after 72 hrs by Cell Titer-Glo assay; type: functional, cell-based; conditions: A-375, 72 h; outline: as §2
BGC-823 = test: Cytotoxicity against human BGC-823 cells assessed as reduction in cell viability after 72 hrs by Cell Titer-Glo assay; type: functional, cell-based; conditions: BGC-823, 72 h; outline: as §2
HCT-116 [12] = test: Cell cycle arrest in human HCT-116 cells assessed as accumulation at G1 phase at 1 uM after 24 hrs by propidium iodide staining based flow cytometric analysis (reference value: 29%); type: functional
HCT-116 [13] = test: Cytotoxicity against human HCT-116 cells assessed as reduction in cell viability after 72 hrs by Cell Titer-Glo assay; type: functional, cell-based; conditions: HCT-116, 72 h; outline: as §2
HCT-116 [14] = test: Cell cycle arrest in human HCT-116 cells assessed as accumulation at G2/M phase at 1 uM after 24 hrs by propidium iodide staining based flow cytometric analysis (reference value: 21%); type: functional
HCT-116 [15] = test: Cell cycle arrest in human HCT-116 cells assessed as accumulation at S phase at 1 uM after 24 hrs by propidium iodide staining based flow cytometric analysis (reference value: 50%); type: functional

| inhibition [1] | IC50 [2] | SMILES | also measured |
| --- | --- | --- | --- |
| > 50% | 50 µM | COc1ccc(C[C@H](NC(=O)OC(C)(C)C)C(=O)N[C@@H](Cc2ccc(Cl)cc2)C(=O)N[C@@H](CC(C)C)C(=O)c2ccco2)cc1 | – |
| > 50% | > 50 µM | COC[C@H](NC(=O)[C@H](CC(=O)NCCC(C)C)NS(=O)(=O)c1ccc(C)cc1)C(=O)N[C@@H](CC(C)C)C(=O)c1ccco1 | – |
| > 50% | 2.33 µM | Cc1ccc(S(=O)(=O)N[C@@H](Cc2ccccc2)C(=O)N[C@@H](Cc2ccc(O)cc2)C(=O)N[C@@H](CC(C)C)C(=O)c2ccco2)cc1 | – |
| > 50% | 4.56 µM | CC(C)C[C@H](NC(=O)[C@H](Cc1ccc(O)cc1)NC(=O)[C@H](Cc1ccc(O)cc1)NC(=O)c1ccc(CO)cc1)C(=O)c1ccco1 | – |
| > 50% | 7.26 µM | COc1ccc(C[C@H](NC(=O)[C@H](Cc2ccccc2)NC(=O)c2ccccc2[N+](=O)[O-])C(=O)N[C@@H](CC(C)C)C(=O)c2ccco2)cc1 | – |
| > 50% | 7.26 µM | CC(C)C[C@H](NC(=O)[C@H](Cc1ccc(O)cc1)NC(=O)[C@H](Cc1ccc(Cl)cc1)NC(=O)OC(C)(C)C)C(=O)c1ccco1 | – |
| > 50% | 12 µM | COc1ccc(C[C@H](NC(=O)OC(C)(C)C)C(=O)N[C@@H](C)C(=O)N[C@@H](CC(C)C)C(=O)c2ccco2)cc1 | – |
| > 50% | 3.19 µM | COc1ccc(C[C@H](NC(=O)[C@H](Cc2ccccc2)NC(=O)c2ccccc2C)C(=O)N[C@@H](CC(C)C)C(=O)c2ccco2)cc1 | – |
| > 50% | 5.86 µM | COC[C@H](NC(=O)[C@H](Cc1ccc(OC)cc1)NC(=O)OC(C)(C)C)C(=O)N[C@@H](CC(C)C)C(=O)c1ccco1 | – |
| – | – | CC(C)C[C@H](NC(=O)[C@H](CCc1ccccc1)NC(=O)CN1CCOCC1)C(=O)N[C@@H](Cc1ccccc1)C(=O)N[C@@H](CC(C)C)C(=O)[C@@]1(C)CO1 [CARFILZOMIB] | Activity (HCT-116 [3]): Active; Activity [4]: 10%; Activity [5]: Non-Toxic; Cmax [6]: 27.8 µg/mL; AUC(0-t) at 48 h (in vivo): 0.343 µg·h/mL; Activity [7]: Active; clearance at 48 h [8]: 11.7 L/h/kg; Vd at 48 h [9]: 0.3 L/kg; half-life at 48 h [10]: 17 min |
| > 50% | > 50 µM | COc1ccc(C[C@H](NC(=O)[C@H](Cc2ccccc2)NC(=O)c2ccccc2Br)C(=O)N[C@@H](CC(C)C)C(=O)c2ccco2)cc1 | – |
| > 50% | 0.54 µM | COc1ccc(C[C@H](NS(=O)(=O)c2ccc(C)cc2)C(=O)N[C@@H](Cc2ccc(O)cc2)C(=O)N[C@@H](CC(C)C)C(=O)c2ccco2)cc1 | IC50 (A549): 13.1 µM; IC50 [11]: 4.98 µM; IC50 (HT-29): 5.4 µM; IC50 (HEK293): > 50 µM; IC50 (HeLa): 6.35 µM; IC50 (A-375): 3.87 µM; IC50 (BGC-823): 8.37 µM; Activity (HCT-116 [12]): 24%; IC50 (HCT-116 [13]): 3.52 µM; Activity (HCT-116 [14]): 51%; Activity (HCT-116 [15]): 25% |
| > 50% | 5.63 µM | Cc1ccc(S(=O)(=O)N[C@@H](CC(=O)NCC(C)(C)C)C(=O)N[C@@H](C)C(=O)N[C@@H](CC(C)C)C(=O)c2ccco2)cc1 | – |
